Only some compounds are listed: those with a hit (about 3.3% of all), similar ones and a draw of the others.
m5-HT2A agonist – agonists of mouse serotonin 5-HT2A receptor (HTR2A) | P35363 | CHO-K1 mHTR2A beta-arrestin complementation, luminescence; percent of 30 µM serotonin response | activation, % at 7.6 µM | 0.66% of 360,000 active;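 active = activation above a run cutoff, the mean activation of all tested compounds plus 3 SD, cut at about 14% in these data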;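 note: 0% = plate median of compound wells and 100% = 30 µM serotonin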
Target sequence (P35363 whole entry, looked up): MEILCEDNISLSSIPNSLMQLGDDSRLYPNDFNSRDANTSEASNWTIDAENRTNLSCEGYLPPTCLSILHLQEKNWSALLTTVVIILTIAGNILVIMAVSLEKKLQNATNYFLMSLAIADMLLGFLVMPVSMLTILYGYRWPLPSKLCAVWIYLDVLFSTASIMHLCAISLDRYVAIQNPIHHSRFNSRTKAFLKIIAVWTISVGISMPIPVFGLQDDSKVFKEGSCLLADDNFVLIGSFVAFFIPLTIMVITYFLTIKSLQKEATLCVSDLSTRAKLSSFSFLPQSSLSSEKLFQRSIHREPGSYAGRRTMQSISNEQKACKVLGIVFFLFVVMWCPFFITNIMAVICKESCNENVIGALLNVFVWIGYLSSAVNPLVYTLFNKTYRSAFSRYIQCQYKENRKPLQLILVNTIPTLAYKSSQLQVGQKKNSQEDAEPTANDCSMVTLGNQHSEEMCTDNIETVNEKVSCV
M18AAP inhibitor – blocks P. falciparum M18 aspartyl aminopeptidase | recombinant PfM18AAP, H-Glu-NHMec fluorogenic cleavage | inhibition, % at 7.35 µM | 1.2% of 290,000 active | AID 1822;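 active = inhibition above the campaign mean inhibition over all tested compounds plus 3 SD, cut at about 28% in these data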;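 note: 0% = plate median of test compound wells and 100% = 2 mM ZnCl2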
HGIII-sPLA2 inh – Blocks human group III sPLA2 activity; QFRET BODIPY PC-A2 liposome hydrolysis, fluorescence; 0.56% of 370,000 active; AID 743126; Q9NZ20; inhibition, % at 12.2 µM;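 active = inhibition above mean plus 3 SD of compounds lying within the high and low control bounds, cut at about 19% in these data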;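 note: 0% = median of test compound wells and 100% = no enzyme DMSO wells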
Hep lipid drop – modulators of hepatic lipid droplet formation. inhibition, % at 6.5 µM. 0.4% of 240,000 active. AML12 mouse hepatocytes, oleate lipid droplets, BODIPY imaging. AID 1656;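 active = lipid droplet intensity inhibited by at least 50%, with more than 500 cells counted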
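Material: mouse AML12 hepatocyte cell line, fixed after treatment; Timing: compound with oleate, overnight; Technique: high-content imaging of BODIPY-stained droplets and DAPI nuclei; Probe or stimulus: oleate, 100 µM final; Dosing: compound at 6.5 µM only.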
Arr AP2 block – human beta-arrestin and AP2 interaction inhibition; FITC-arrestin peptide / GST-AP2 beads, flow cytometry; AP2 beta2 appendage carries R879A mutation; inhibition, % at 10 µM; 0.31% of 340,000 active;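 active = inhibition above a set limit, near 3 SD of compounds lacking own fluorescence, cut at about 54% in these data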;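 note: plate controls were DMSO wells for no effect and 5 µM unlabelled arrestin peptide for full effect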
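System: GST-AP2 R879A glutathione beads | Also added: FITC-arrestin peptide, 50 nM | Times: 12 min plus 1 h, RT | Signal: Bead flow cytometry, FITC channel | Buffer or medium: PBS with 0.05% Tween 20 and 0.1% BSA | Read-out basis: Percent drop in bead-associated FITC signal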
NRP1-CendR mod – modulators of CendR peptide binding to human neuropilin-1. AID 602438. O14786. inhibition, % at 25 µM. FAM-RPARPAR peptide binding to NRP-1, fluorescence polarization. 0.85% of 360,000 active;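 active = inhibition or corrected inhibition above about 18%, plus a signal ratio from 0.5 to 1.5, limit read from the data, passing the limit was not always enough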
hGIII sPLA2 conf – human GIII-sPLA2 inhibition, confirmation | shares compounds with HGIII-sPLA2 inh | recombinant hGIII-sPLA2, BODIPY PC-A2 QFRET fluorescence | inhibition, % at 12.2 µM | 34% of 2,000 active | AID 743280;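 active = mean inhibition across triplicates above the hit cutoff set in the earlier primary screen, cut at about 19% in these data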;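 note: 0% = enzyme with DMSO and 100% = DMSO wells lacking enzyme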
535nm interf – optically interferes with 535nm fluorescence in sPLA2 counter-screen | shares compounds with HGIII-sPLA2 inh | 8.5% of 2,000 active | BODIPY FL product fluorescence interference, QFRET | inhibition, % at 12.2 µM;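 active = average inhibition above the solvent-only control mean plus 3 SD, cut at about 6% in these data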;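 note: 0% = DMSO with substrate plus product and 100% = DMSO with substrate alone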
Numbers without * were called inactive; . = no result given.

SMILES	m5-HT2A agonist	M18AAP inhibitor	HGIII-sPLA2 inh	Hep lipid drop	Arr AP2 block	NRP1-CendR mod	hGIII sPLA2 conf	535nm interf
CCOc1ccc(OCc2ccc(C(=O)N3CCCCC3)o2)cc1	-2.9	-1.3	-3.6	22.7	-9.4	2.1	.	.
Cc1ccc(C(=O)Nc2sc(C)c(C)c2C(=O)c2ccccc2)cc1	3.6	-1.4	23.3*	-6.5	-17.4	2.4	-4.3	-6.0
CC1CN(C(=O)COc2coc(CN3CCc4ccccc4C3)cc2=O)CC(C)O1 (configuration not stated)	0.8	.	2.8	.	-16.8	-10.1	.	.
COc1ccc(NC(=O)CSc2nc3c(c(=O)n2C)SCC3)cc1OC	10.1	0.5	4.7	-19.3	45.8	-4.1	.	.
Cc1ccc(C2NC(=O)NC(O)(C(F)(F)F)C2C(=O)c2ccccc2)o1 (configuration not stated)	-3.9	10.2	1.8	1.6	11.9	-8.1	.	.
COc1ccc(NC(=S)Nc2ccc3nccnc3c2)cc1	-0.7	16.4	22.8*	-11.9	14.0	-2.2	5.4	-3.1
O=C(Nc1nc(-c2ccccn2)cs1)c1ccc(Cl)s1	4.0	-2.9	27.4*	.	-7.7	-17.1	24.3*	-2.7
S=C(NCC1CCCCC1)Nc1cccnc1	1.2	2.1	22.6*	20.3	6.3	-4.6	6.5	-5.5
Cc1cccc(CCNC(=O)C2CC(O)CN2C(=O)Nc2ccccc2)c1 (configuration not stated)	1.0	.	-2.1	.	.	-8.4	.	.
Cc1cnc(C)c(Nc2nc(C(N)Cc3ccc(Cl)cc3)cs2)n1 (configuration not stated)	0.7	.	24.9*	.	.	-13.4	1.6	-16.4
CCOC(=O)c1c(C)[nH]c(C(=O)COC(=O)COc2ccccc2C=O)c1C	-1.3	13.5	19.9*	-2.9	-5.5	-7.9	3.4	-14.2
NC(Cc1ccc(C(F)(F)F)cc1)c1csc(Nc2cc(Oc3ccccc3)ncn2)n1 (configuration not stated)	9.9	.	25.4*	.	.	0.0	13.4	-10.0
Cc1cc(N2CCOCC2)n2nc(C)c(-c3ccccc3)c2n1	2.7	-9.8	4.6	.	12.2	6.8	.	.
CCC1(CC)C(=O)N(c2ccccc2)C(=N)N(c2ccccc2)C1=O	0.5	.	12.4	.	-6.6	6.8	.	.
CC1CC(=O)Nc2ccccc2N1S(=O)(=O)c1ccc(C(F)(F)F)cc1 (configuration not stated)	-2.3	-2.8	0.2	1.0	14.7	-13.8	.	.
CCOc1cc(NC(=O)C(C)C)c(OCC)cc1NC(=O)Nc1ccccc1	1.7	-2.4	-2.0	-0.3	12.9	-2.4	.	.
O=C(CCS(=O)(=O)c1ccccc1)Nc1cc(Cl)ccc1F	.	.	-3.0	.	.	.	.	.
NCCNc1ccc(C(=O)N2c3ccccc3Sc3ccccc32)cc1[N+](=O)[O-]	-6.5	6.0	19.8*	12.7	8.6	2.1	23.8*	-26.7
N#CC(C#N)=c1ccc2c(c1)NC1(CCCCC1)N=2	-5.7	6.2	38.3*	.	-1.2	6.2	60.9*	18.5*
CCOC(=O)[C@@]12CCC3=C1N(CCC3)C(=O)[C@H](CC(=O)N1CCOCC1)C2	.	.	7.3	.	.	.	.	.
CC(C)C[C@@H]1COc2cc(Br)ccc2S(=O)(=O)N1Cc1cn(CCC2OCCCO2)nn1	.	.	22.5*	.	.	.	-0.2	-28.9
COc1ccc(C(NC(C)=O)c2nccc3cc(OC)c(OC)cc23)cc1OC (configuration not stated)	5.9	-4.3	19.7*	0.4	-8.5	1.9	3.5	-2.5

Source: PubChem (several laboratories)
